In publication PMC9291769 (Chemmedchem, 2021):

What was measured:
[1] = system: CYP (aminopyrine N-demethylase activity); test: CYP inhibition: aminopyrine N-demethylase assay in rat liver microsomes; type: in vitro ADME; conditions: rat liver microsomes, 1, 10 and 100 μM
Procedure, shortened: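 Aminopyrine N-demethylation by rat liver microsomes, with inhibition read as the […] after aminopyrine incubation. Ketoconazole served as the reference CYP inhibitor.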

MTT cell viability assay = type: cell-based, human; conditions: human, A375 cells, Cell viability [%] @ 10 μM±SD
Procedure, shortened: (§1)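 A375 cells were kept in high-glucose DMEM with 10% heat-inactivated FBS, 2 mM L-glutamine and pen/strep. Cells were seeded at 0.5×10^5/well and exposed to 10 µM test compound for 48 h at 37 °C, 5% CO₂, then given MTT. Viability = 100(x−y)/(z−y), where x, y and z are absorbance of treated, resting and untreated cells. Mean ± SD, ≥3 experiments in triplicate.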

IDO1 = IDO1 (Homo sapiens, UniProt P14902); test: Cellular IDO1 inhibition; type: cell-based; conditions: A375 cell line, IFN-γ, 48 h; for IC50: IC50±SD [μM]; for IDO cellular assay inhibition [%] @ 10 μM±SD: L-Kyn by HPLC
Procedure, shortened: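 A375 cells (0.5×10^5/well) were grown overnight, then given test compound (serial dilutions 0.01–30 µM, or single 10 µM) with human IFN-γ (500 U/mL final) and 0.1% DMSO for 48 h. Medium was deproteinized with 20% CCl₃COOH. L-Kyn was quantified by C18 HPLC at 330 nm against a calibration curve; % inhibition was taken versus basal levels. IC50s came from concentration-response curves, ≥3 experiments in triplicate.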

[2] = In vitro metabolic stability in rat liver S9 fraction; type: in vitro ADME; conditions: rat liver S9 with NADPH, 5 μM substrate, 37 °C
Procedure, shortened: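 Pooled male Sprague Dawley rat liver S9 (1.5 mg/mL final protein) was used in 50 mM Tris pH 7.4 with 3.3 mM MgCl₂, 1.3 mM β-NADP, 3.3 mM glucose 6-phosphate, 0.4 U/mL G6PDH and 1% acetonitrile. Test compound was 5 µM, shaken 60 min at 37 °C. Controls lacked S9 or cofactors. Reactions were stopped with ice-cold acetonitrile and centrifuged; residual substrate was measured.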

A375 cells = test: MTT cell viability assay; type: cell-based, human; conditions: 48 h
Procedure, shortened: as §1

TDO (P1.TDO) = TDO (P1.TDO) (Homo sapiens, UniProt P48775); test: IDO1 and TDO selectivity assay, P1.TDO cells; type: cell-based; conditions: 10 μM, 16 h
Procedure, shortened: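 Mouse mastocytoma P815-derived P1.HTR cells, stably electroporated with a human TDO plasmid and selected in puromycin, grown in IMDM with 1 mM glutamine and penicillin/streptomycin, used at ≤10th passage. Cells incubated 16 h with 10 μM test compound; DMSO vehicle as control. Supernatant L-Kyn measured by HPLC-UV (C18 column) against a calibration curve, detection limit 0.05 μM. Triplicate.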

Chain of IDO1 (P14902 whole entry): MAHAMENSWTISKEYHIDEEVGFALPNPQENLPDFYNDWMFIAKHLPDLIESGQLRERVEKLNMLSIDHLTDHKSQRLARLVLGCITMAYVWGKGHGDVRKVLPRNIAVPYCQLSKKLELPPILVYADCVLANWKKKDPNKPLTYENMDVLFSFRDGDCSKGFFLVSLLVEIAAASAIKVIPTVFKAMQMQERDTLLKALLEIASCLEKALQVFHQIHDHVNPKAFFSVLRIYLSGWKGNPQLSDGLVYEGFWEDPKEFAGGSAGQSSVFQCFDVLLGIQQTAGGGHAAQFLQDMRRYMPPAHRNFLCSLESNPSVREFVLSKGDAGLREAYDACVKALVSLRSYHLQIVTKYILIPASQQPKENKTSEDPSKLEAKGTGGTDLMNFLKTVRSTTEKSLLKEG
Chain of TDO (P1.TDO) (P48775 whole entry): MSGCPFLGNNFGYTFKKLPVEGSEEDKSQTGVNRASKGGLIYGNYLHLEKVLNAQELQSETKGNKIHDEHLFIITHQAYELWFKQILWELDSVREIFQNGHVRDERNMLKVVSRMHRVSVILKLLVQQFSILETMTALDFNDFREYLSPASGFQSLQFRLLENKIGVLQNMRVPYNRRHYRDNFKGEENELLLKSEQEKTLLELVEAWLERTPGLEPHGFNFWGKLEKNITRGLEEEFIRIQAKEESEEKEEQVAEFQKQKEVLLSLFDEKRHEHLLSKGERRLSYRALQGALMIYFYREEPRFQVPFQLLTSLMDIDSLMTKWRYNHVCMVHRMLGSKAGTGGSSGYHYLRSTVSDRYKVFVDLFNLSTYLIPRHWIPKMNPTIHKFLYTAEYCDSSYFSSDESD

| Molecule | viability at 48 h, 10 μM (MTT cell viability assay) [%] | also measured |
| --- | --- | --- |
| CC(=O)N1CCN(c2ccc(OCC3COC(Cn4ccnc4)(c4ccc(Cl)cc4Cl)O3)cc2)CC1 (stereo not drawn) [ketoconazole, reference compound] |  | CYP inhibition (aminopyrine N-demethylase activity) [1]: strong inhibition of CYP |
| N#Cc1ccc(-c2ccc(F)c(C(=O)NCc3nnc4ccc(C(F)(F)F)cn34)c2)cc1 [Compound 19, 4′‐Cyano‐4‐fluoro‐N‐((6‐(trifluoromethyl)‐[1,2,4]triazolo[4,3‐a]pyridin‐3‐yl)methyl)‐[1,1′‐biphenyl]‐3‐carboxamide] | 97 ± 2.1 |  |
| COc1ccc(-c2ccc(F)c(C(=O)NCc3nnc4ccc(C(F)(F)F)cn34)c2)cc1 [Compound 21, 4‐Fluoro‐4′‐methoxy‐N‐((6‐(trifluoromethyl)‐[1,2,4]triazolo[4,3‐a]pyridin‐3‐yl)methyl)‐[1,1′‐biphenyl]‐3‐carboxamide] | 78 ± 4.2 |  |
| O=C(NCc1nnc2ccc3ccccc3n12)c1cccc2cn[nH]c12 [Compound 37, N‐([1,2,4]Triazolo[4,3‐a]quinolin‐1‐ylmethyl)‐1H‐indazole‐7‐carboxamide] | 100 ± 4.1 | IC50 (IDO1): 6.9 ± 0.8 µM |
| COc1ccc(-c2ccc(F)c(C(=O)NCc3nnc4ccc5ccccc5n34)c2)cc1 [Compound 40, N‐([1,2,4]triazolo[4,3‐a]quinolin‐1‐ylmethyl)‐4‐fluoro‐4′‐methoxy‐[1,1′‐biphenyl]‐3‐carboxamide] | 97 ± 3.8 | IC50 (IDO1): 3.4 ± 0.3 µM; Residual peak area after RLS9 incubation (60 min) [2]: higher than 99% |
| COc1ccc(-c2ccc(F)c(C(=O)NCc3nnc4ccc(Cl)cn34)c2)cc1OC [Compound 32, N‐((6‐Chloro‐[1,2,4]triazolo[4,3‐a]pyridin‐3‐yl)methyl)‐4‐fluoro‐3′,4′‐dimethoxy‐[1,1′‐biphenyl]‐3‐carboxamide] | 98 ± 9.3 |  |
| 2‐Methyl‐3‐((pyridin‐3‐ylmethyl)amino)‐N‐((6‐(trifluoromethyl)‐[1,2,4]triazolo[4,3‐a]pyridin‐3‐yl)methyl)benzamide [Compound 11] |  | IDO cellular assay inhibition [%] @ 10 μM±SD (IDO1): 22±5%; Cell viability [%] @ 10 μM±SD (A375 cells): 91±12.7% |
| Cc1ccccc1-c1ccc(F)c(C(=O)NCc2nnc3ccc(C(F)(F)F)cn23)c1 [Compound 20, 4‐Fluoro‐2′‐methyl‐N‐((6‐(trifluoromethyl)‐[1,2,4]triazolo[4,3‐a]pyridin‐3‐yl)methyl)‐[1,1′‐biphenyl]‐3‐carboxamide] | 100 |  |
| COc1cc(C)c(C(=O)NCc2nnc3ccc(C(F)(F)F)cn23)c(C)c1 [Compound 17, 4‐Methoxy‐2,6‐dimethyl‐N‐((6‐(trifluoromethyl)‐[1,2,4]triazolo[4,3‐a]pyridin‐3‐yl)methyl)benzamide] | 89 ± 9.2 |  |
| N‐((6‐(Trifluoromethyl)‐[1,2,4]triazolo[4,3‐a]pyridin‐3‐yl)methyl)‐9H‐fluorene‐4‐carboxamide [Compound 10] |  | IDO cellular assay inhibition [%] @ 10 μM±SD (IDO1): 34±1%; Cell viability [%] @ 10 μM±SD (A375 cells): 90±14.8% |
| O=C(NCc1nnc2ccc3ccccc3n12)c1ccc(O)c(Br)c1 [Compound 38, N‐([1,2,4]Triazolo[4,3‐a]quinolin‐1‐ylmethyl)‐3‐bromo‐4‐hydroxybenzamide] | 95 ± 7.1 | IC50 (IDO1): 0.9 ± 0.02 µM; Kyn levels in P1.TDO cells (TDO (P1.TDO)): not able to induce a reduction of Kyn levels in P1.TDO; CYP inhibition (aminopyrine N-demethylase activity) [1]: did not significantly inhibit CYP at the tested concentrations |
| O=C(NCc1nnc2ccc(C(F)(F)F)cn12)c1ccc(O)c(Br)c1 [Compound 12, 3‐Bromo‐4‐hydroxy‐N‐((6‐(trifluoromethyl)‐[1,2,4]triazolo[4,3‐a]pyridin‐3‐yl)methyl)benzamide] | 92 ± 12 |  |
| O=C(NCc1nnc2ccc(C(F)(F)F)cn12)c1cc(Br)c(O)cc1O [Compound 13, 5‐Bromo‐2,4‐dihydroxy‐N‐((6‐(trifluoromethyl)‐[1,2,4]triazolo[4,3‐a]pyridin‐3‐yl)methyl)benzamide] | 94 ± 2.8 |  |
| Cc1ccc(Br)c(C)c1C(=O)NCc1nnc2ccc(C(F)(F)F)cn12 [Compound 14, 3‐Bromo‐2,6‐dimethyl‐N‐((6‐(trifluoromethyl)‐[1,2,4]triazolo[4,3‐a]pyridin‐3‐yl)methyl)benzamide] | 100 |  |
| Cc1ccc(-c2ccc(F)c(C(=O)NCc3nnc4ccc(C(F)(F)F)cn34)c2)cc1C [Compound 24, 4‐Fluoro‐3′,4′‐dimethyl‐N‐((6‐(trifluoromethyl)‐[1,2,4]triazolo[4,3‐a]pyridin‐3‐yl)methyl)‐[1,1′‐biphenyl]‐3‐carboxamide] | 95 ± 7.2 | IC50 (IDO1): 2 ± 0.3 µM; Residual peak area after RLS9 incubation (60 min) [2]: higher than 99%; Kyn levels in P1.TDO cells (TDO (P1.TDO)): not able to induce a reduction of Kyn levels in P1.TDO |
| COc1cc(F)c(C(=O)NCc2nnc3ccc(C(F)(F)F)cn23)c(F)c1 [Compound 16, 2,6‐Difluoro‐4‐methoxy‐N‐((6‐(trifluoromethyl)‐[1,2,4]triazolo[4,3‐a]pyridin‐3‐yl)methyl)benzamide] | 100 ± 5.2 |  |
| O=C(NCc1nnc2ccc(C(F)(F)F)cn12)c1cc(-c2ccc(F)cc2)ccc1F [Compound 18, 4,4′‐Difluoro‐N‐((6‐(trifluoromethyl)‐[1,2,4]triazolo[4,3‐a]pyridin‐3‐yl)methyl)‐[1,1′‐biphenyl]‐3‐carboxamide] | 88 ± 16.8 |  |
| O=C(NCc1nnc2ccc(C(F)(F)F)cn12)c1c(F)ccc(Cl)c1Cl [Compound 15, 2,3‐Dichloro‐6‐fluoro‐N‐((6‐(trifluoromethyl)‐[1,2,4]triazolo[4,3‐a]pyridin‐3‐yl)methyl)benzamide] | 100 ± 0.7 |  |
| O=C(NCc1cccc2ccccc12)c1cccc2cn[nH]c12 [Compound 44, N‐(Naphthalen‐1‐ylmethyl)‐1H‐indazole‐7‐carboxamide] | 99 ± 1 |  |
| COc1ccc(-c2ccc(F)c(C(=O)NCc3nnc4ccc(C(F)(F)F)cn34)c2)cc1OC [Compound 25, 4‐Fluoro‐3′,4′‐dimethoxy‐N‐((6‐(trifluoromethyl)‐[1,2,4]triazolo[4,3‐a]pyridin‐3‐yl)methyl)‐[1,1′‐biphenyl]‐3‐carboxamide] | 94 ± 2.1 | IC50 (IDO1): 1.4 ± 0.5 µM; Residual peak area after RLS9 incubation (60 min) [2]: higher than 99%; Kyn levels in P1.TDO cells (TDO (P1.TDO)): not able to induce a reduction of Kyn levels in P1.TDO; CYP inhibition (aminopyrine N-demethylase activity) [1]: low inhibition at 10 and 100 μM |
| Cc1ccc(-c2cccc(C(=O)NCc3nnc4ccc(C(F)(F)F)cn34)c2)cc1 [Compound 22, 4′‐Methyl‐N‐((6‐(trifluoromethyl)‐[1,2,4]triazolo[4,3‐a]pyridin‐3‐yl)methyl)‐[1,1′‐biphenyl]‐3‐carboxamide] | 93 ± 9.8 |  |
| O=C(NCc1nnc2ccc(Cl)cn12)c1cccc2cn[nH]c12 [Compound 30, N‐((6‐Chloro‐[1,2,4]triazolo[4,3‐a]pyridin‐3‐yl)methyl)‐1H‐indazole‐7‐carboxamide] | 98 ± 7.4 |  |
| O=C(NCc1nnc2ccccn12)c1cccc2cn[nH]c12 [Compound 42, N‐([1,2,4]Triazolo[4,3‐a]pyridin‐3‐ylmethyl)‐1H‐indazole‐7‐carboxamide] | 100 |  |
| COc1cc(C)c(C(=O)NCc2nnc3ccc4ccccc4n23)c(C)c1 [Compound 39, N‐([1,2,4]Triazolo[4,3‐a]quinolin‐1‐ylmethyl)‐4‐methoxy‐2,6‐dimethylbenzamide] | 94 ± 6.3 | IC50 (IDO1): 1.8 ± 0.2 µM; Residual peak area after RLS9 incubation (60 min) [2]: higher than 99%; Kyn levels in P1.TDO cells (TDO (P1.TDO)): not able to induce a reduction of Kyn levels in P1.TDO |
